The entries come from a sample that favours hits as a whole.
ROMK mod = ROMK potassium channel modulators, primary screen, cell-based, thallium flux, MLSMR library; B-score at 10 µM; actives 2% (n = 130,000); ATP-sensitive inward rectifier potassium channel 1 (Homo sapiens), P48048; Tet-inducible ROMK, thallium flux fluorescence; actives lie on both sides;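 active = signal ratio slope over the read window, or its plate-corrected B-score, at least 3 SD from the plate mean, either direction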;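 note: B-score of the F/F0 ratio slope over 7 to 12 s after thallium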
Target sequence (P48048 whole entry, looked up): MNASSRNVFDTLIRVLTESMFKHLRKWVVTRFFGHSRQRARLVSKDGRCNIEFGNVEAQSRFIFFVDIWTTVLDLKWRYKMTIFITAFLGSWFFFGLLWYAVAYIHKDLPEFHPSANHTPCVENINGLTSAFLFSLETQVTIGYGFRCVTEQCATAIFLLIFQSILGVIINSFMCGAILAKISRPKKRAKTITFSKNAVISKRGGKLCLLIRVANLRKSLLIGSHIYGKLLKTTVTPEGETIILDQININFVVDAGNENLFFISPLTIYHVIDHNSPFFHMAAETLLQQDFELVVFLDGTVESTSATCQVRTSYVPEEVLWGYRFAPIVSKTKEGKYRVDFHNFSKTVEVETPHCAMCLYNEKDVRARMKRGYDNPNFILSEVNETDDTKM
Biofilm kill mix = clotrimazole potentiators killing C. albicans biofilm, primary screen, 4-compound mixtures; C. albicans biofilm persisters + clotrimazole, fluorescence viability; primary screen in compound mixtures of four per well; inhibition, % at 7.6 µM; actives 0.02% (n = 120,000); AID 1242, 2008;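 active = inhibition above 30.3% in the primary screen of four-compound pools, then above 30% when the compound was retested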;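 note: compounds exposed to preformed 24 h biofilms for 48 h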
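System: C. albicans CAF4-2 wild-type biofilms; Medium: RPMI/MOPS medium, pH 7.0; Reagent: Clotrimazole, 50 µg/mL; Times: biofilm formation 24 h, compound exposure 48 h, 37 °C; Detection: 2-h Alamar Blue fluorescence, 535/590 nm excitation/emission; Evaluation: percent inhibition of biofilm viability.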
Hits are given with their value; i = inactive; nt = not tested or not shown.

SMILES | ROMK mod | Biofilm kill mix
COc1ccc(-c2nnc(N3CCCCC3)c3ccccc23)cc1 | i | nt
O=C(Nc1ccc(Br)cc1)c1ccc(N2C(=O)C3CC=CCC3C2=O)cc1 (stereo unspecified) | i | i
COc1cccc(CN2C(=O)c3ccccc3C2C(=O)NCC2CCCO2)c1 (stereo unspecified) | i | nt
O=C(NCc1ccco1)C1CC(c2ccccc2C(F)(F)F)=NO1 (stereo unspecified) | nt | i
COc1cc(NC(=O)c2ccccc2F)ccc1NC(=O)c1ccccc1Cl | i | i
COc1ccc(-c2nc3ccccc3c(C(=O)Nc3ccc(S(=O)(=O)Nc4cc(C)on4)cc3)c2C)cc1 | 4.2 | nt
CCOC(=O)N1CCN(C(=O)CSCC(=O)Nc2nc(-c3cccs3)cs2)CC1 | i | i
Cc1ccc2c(c1)Oc1ccccc1C=C2C(=O)O | i | i
COc1cc(C(=O)Nc2ccc3c(c2)Cc2ccccc2-3)cc(OC)c1OC | i | i
CC(OC(=O)c1snc(C(=O)NC2CCCCC2)c1N)C(=O)NC(C)(C)C (stereo unspecified) | i | i
Cc1cccc(C(=O)NC(=S)N2CCc3ccccc3C2)c1 | 9.1 | i
CN1CCN(S(=O)(=O)c2cccc(C(=O)N(c3ccccn3)C3CCCCC3)c2)CC1 | i | nt
O=c1cc(N2CCCCC2)c(-c2ccccc2)nn1Cc1ccccc1 | -3.1 | i
C[C@@H]1CN=C2N(CCNC(=O)CCC3CCCCC3)[C@H](Cc3ccc(O)cc3)CN21 | nt | i
CCc1ccccc1NC(=S)N(CCN(C)C)C(C)c1ccco1 (stereo unspecified) | nt | i
Cc1nc2ccccc2c2oc(C(=O)Nc3ccc(C(C)C)cc3)cc12 | nt | i
CCCc1[nH]nc2c1C(c1ccc(O)cc1OCC)C(C#N)=C(N)O2 (stereo unspecified) | -4.5 | nt
COc1cccc(-c2nn(C)c3sc(C(=O)NCc4ccc(C)cc4)cc23)c1 | i | nt
CC(C)c1ccc(/C=C2\Oc3c(ccc(O)c3CN3CCN(C)CC3)C2=O)cc1 | -6.6 | i
COC(=O)Cc1c(O)ccn(Cc2ccc(F)cc2)c1=O | 1 | nt
O=C1OCC2=C1C(c1ccc(F)cc1)c1cc3c(cc1N2)OCO3 (stereo unspecified) | 2.8 | i
N#C/C(=C\c1c[nH]c2ccccc12)C(=O)Nc1ncc(Cc2ccc(Cl)cc2Cl)s1 | nt | i
N#C/C(=C(/O)c1ccco1)c1nc2ccccc2s1 | nt | i
CC(NC(=O)C(C(=O)c1cccc([N+](=O)[O-])c1)n1cc(Cl)ccc1=O)c1ccccc1 (stereo unspecified) | i | i
COc1ccc(CC(=O)N2CCCc3ccccc32)cc1OC | i | nt
SMILES | ROMK mod | Biofilm kill mix
COC(CNS(=O)(=O)c1cccc2nonc12)OC | i | i
Cc1noc(C)c1COc1ccc(CC(=O)NC2CCCCCC2)cc1 | i | i
CCOC(=O)C1=C(CN2CCC(C)CC2)NC(=O)NC1c1ccc(Cl)cc1 (stereo unspecified) | i | nt
CCOC(=O)Cn1c(=O)cnc2ccccc21 | i | nt
Fc1cccc2sc(Nc3nnc(-c4ccccc4)o3)nc12 | 7 | nt
CSCCC(NS(=O)(=O)c1ccc2[nH]c(=O)c(=O)[nH]c2c1)C(=O)O (stereo unspecified) | i | i
COc1ccc(CCNC(=O)CN(c2cc([N+](=O)[O-])ccc2OC)S(C)(=O)=O)cc1OC | i | i
COc1ccc(-c2nnc(Nc3nc4c(OC)cccc4s3)o2)c(OC)c1 | 7.3 | nt
Cc1ccc(S(=O)(=O)N2CCN(CC(O)c3ccccc3)CC2)cc1 (stereo unspecified) | i | i
CC(C)(C)NC(=O)NC(=O)CSc1ncc(C(F)(F)F)cc1Cl | i | nt
CCCn1c(=N)c(C(=O)NC2CCCC2)cc2c(=O)n3cccc(C)c3nc21 | i | i
CCCCCCCCCCCCCCCC[n+]1ccc(C(N)=O)cc1 | i | i
Cc1ccc2occ(/C=N/NC(N)=S)c(=O)c2c1 | nt | i
Cc1cnc(NC(=O)CC2CCCC2)s1 | i | i
O=C(O)c1ccccc1N/N=C/c1c(Sc2nnnn2-c2ccccc2)nc2ccccn2c1=O | nt | i
CCOC(=O)c1cc(-c2ccc(OC)cc2)nc2c1c(C)nn2CCC(N)=S | i | i
COc1ccc(-c2nnn(Cc3nn[nH]n3)n2)cc1OC | i | nt
CN1C(=O)S/C(=C/c2ccccc2OCc2ccc(C(=O)O)cc2)C1=O | -2.7 | i
CSC(=S)N/N=C(\C)c1ccc(Br)cc1 | 3.1 | i
CCC(C)(C)c1ccc(OCCCC[n+]2ccc(C)cc2)c(C(C)(C)CC)c1 | -5.9 | i
CC(C)c1nc(Cl)c(C#N)c2c1CCC2 | nt | i
C=CCn1c(=O)/c(=C\c2ccsc2)s/c1=C(/C#N)C(=O)NCCN1CCOCC1 | i | nt
Cn1nc(-c2ccccc2)c(N2CCCCC2)cc1=O | i | i
CCCc1cc(=O)[nH]c(SCC(=O)N2CCN(S(=O)(=O)c3ccc4ccccc4c3)CC2)n1 | nt | i
COc1ccc(-c2cn3nc4c(nc3n2)CCCC4)cc1 | -3.2 | nt
SMILES | ROMK mod | Biofilm kill mix
COc1cc(/C=C(\C#N)c2nc3ccccc3n2C)cc(OC)c1O | -4.1 | i
O=C(NCC1CCCO1)c1cc(-c2ccco2)nc2ccccc12 (stereo unspecified) | i | nt
Cc1ccccc1C1CC(=O)NC2=C1C(=O)CCC2 (stereo unspecified) | i | nt
COc1ccc(S(=O)(=O)Nc2cc(Sc3ncn[nH]3)c(O)c3ccccc23)cc1 | -6.3 | nt
CCN(CC)S(=O)(=O)c1ccc(N2CCCCC2)c(C(=O)Nc2ccccc2N2CCOCC2)c1 | -3.6 | nt
CN(C)C(=O)CSc1nnc(Cc2ccc3c(c2)OCO3)o1 | i | i
O=C(C[n+]1cc(-c2ccccc2)n2c1CCCCC2)c1ccc(Cl)cc1 | nt | i
COc1cccc(-n2nnnc2SCC(=O)Nc2ccc(C(C)=O)cc2)c1 | i | i
CCOC(=O)c1c(NS(=O)(=O)c2ccc(Br)cc2)sc2c1CCC2 | 3.1 | i
Cc1cc(C(=O)N2CCN(C(=O)c3ccco3)CC2)ccc1[N+](=O)[O-] | i | i
C/C(=N\NC(=O)C(N)=O)c1ccc(Br)cc1 | i | i
CCCc1[nH]nc2c1C(c1cccc(OC)c1)C(C#N)=C(N)O2 (stereo unspecified) | i | nt
COc1ccc(CNC(=O)/C=C/c2ccccc2[N+](=O)[O-])cc1 | i | i
Cn1c(/C(C#N)=C/c2ccncc2)nc2ccccc21 | -3.6 | i
CC1CC(c2ccccc2)n2nc(NC(=O)c3ccco3)nc2N1 (stereo unspecified) | -6.6 | nt
S=c1nc(-c2ccccc2)[nH]n1-c1ccccc1 | 6.1 | nt
CC(C)C1Cc2c(sc3[nH]c(=S)n(Cc4ccccc4)c(=O)c23)CO1 (stereo unspecified) | 9.3 | nt
COc1cc(C(=O)OCC(=O)NCc2ccccc2)cc(NC(=O)c2ccco2)c1OC | i | nt
CCOC(=O)CSC1=NN2CCS(=O)(=O)N=C2S1 | i | i
COc1ccc(S(=O)(=O)Nc2ccc(O)c(Sc3ncn[nH]3)c2)cc1 | nt | i
Cc1cccc(NC(=S)NNC(=O)c2ccc(O)cc2O)c1C | i | i
CC(=O)OCC(OC(C)=O)C(OC(C)=O)C(OC(C)=O)C(=O)Nc1ccccc1 (stereo unspecified) | i | i
CCCC(=O)N1CCN(c2ccc([N+](=O)[O-])c(NC(C)c3ccccc3)c2)CC1 (stereo unspecified) | -5.3 | nt
CN(Cc1ccccc1)c1ncnc2ccc(Br)cc12 | -4.7 | nt
COc1ccc(CNC(=O)CCS(=O)(=O)Cc2cccc(Cl)c2)c(OC)c1 | i | i
COCc1[nH]nc2c1C(c1sccc1C)C(C#N)=C(N)O2 (stereo unspecified) | -3.5 | nt
CCOC(=O)c1c(NS(=O)(=O)Cc2ccccc2)sc2c1CCCC2 | 3.6 | nt
CCc1ccc(S(=O)(=O)/N=C2/C=C(Sc3ncn[nH]3)C(=O)c3ccccc32)cc1 | -7.8 | i

Source: PubChem BioAssay (several laboratories)
